Experiment: Toxicity liver stage against HepG2, at 10uM
Format: cell-based
Design: test concentration 10 uM, cell line HepG2-A16-CD81EGFP
Settings: human, HepG2-A16-CD81EGFP cells; read-out: INHIBITION
In short: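 Uninfected HepG2-A16-CD81EGFP cells, 3 × 10^3 per well, 1536-well, plated on prespotted compound at 10 μM final, parasite-free screening media added to match infected plates; puromycin 10 μM positive, DMSO 0.5% negative; run in parallel with 48 h PbLuc assay at 37 °C, 5% CO2; viability by CellTiter-Glo luminescence, normalized to controls.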

SMILES	cytotoxicity at 10 µM [%]
O=C(NC[C@H]1OC[C@@H](NC2CCC(F)(F)CC2)[C@@H]1O)C1CCCC1	-77.9
Cn1ccnc1CN1C(=O)CO[C@H]2CN(Cc3ccccc3O)C[C@H]21	4.22
CC(C)(C)C(=O)N1CC(=O)N(Cc2ccco2)CC(O)C1 (stereo not given)	4.79
CC(C)Cc1nc(NC(=O)c2cc(-c3cccnc3)n[nH]2)n[nH]1	2.34
Cn1cccc1C(O)CNC(=O)COc1ccccc1F (stereo not given)	-2.54
CCS(=O)(=O)NCC1CCN(c2cnccn2)CC1	10.3
Cc1ccc2c(n1)N(Cc1cccnc1)CCN(C(=O)C1CC=CC1)C2	8.07
CN(Cc1cccnc1)[C@@H]1CN(c2ncc(F)cn2)[C@@H]2CCCO[C@H]12	0.559
Cc1cnc(N2C(=O)CSC2c2ccc(N(C)C)cc2)s1 (stereo not given)	6.07
Cc1nn2c(=O)/c(=C\c3cccs3)sc2nc1=O	7.19
CC(C)(CO)NCc1nn(Cc2ccccc2)nc1-c1ccccc1	-6.69
NC(=O)c1c(-c2ccc(Cl)cc2)csc1NC(=O)CCC(=O)O	13.8
Clc1ccc(-n2nnnc2C2(NCc3ccco3)CCCCC2)cc1	15.7
CCOCCCNC(=O)c1cc(C)nc(N2CCCCC2)n1	8.52
COCc1cccc(S(=O)(=O)N2CCSCC2)c1	8.19
CS(=O)(=O)N1CCC(C(=O)NCCCn2cc(Cl)cn2)CC1	-8.97
CCC(=O)Nc1nnc(CCOc2ccc(OC)cc2)s1	6.31
Cc1cc(C)n(CCC(=O)N2CCC(c3nc(C(C)C)no3)CC2)n1	-16.1
O=C(c1ccc2c(c1)CCC2)N1CCn2ncnc2C1	-5.26
CSCC[C@@H]1CN2CCC[C@H]2CN1Cc1coc2ccc(C)cc2c1=O	2.89
CN(CC1(O)CCCN(c2ccccn2)C1)C(=O)CCc1cccs1 (stereo not given)	-26.9
CN(C)C(=O)CN1CCCCC1c1nc(N)ncc1-c1cccc(F)c1 (stereo not given)	-3.68

SMILES	cytotoxicity at 10 µM [%]
CS(=O)(=O)N1Cc2ccccc2CC2(CCN(Cc3ccccn3)C2)C1 (stereo not given)	4.51
CN1CCC2(Cc3ccccc3CN(C(=O)CCN)C2)C1 (stereo not given)	0.17
CCOc1nnc(CN(CC)CC(=O)NC(C)C)s1	3.88
O=S(=O)(CCCn1cncn1)Cc1ccc(F)cc1Cl	7.49
CCCC(=O)N(C)Cc1cccc(OC(C)C)c1	-4.24
CCNC(=O)NC1CCC(Oc2ccccc2C#N)CC1 (stereo not given)	-9.08
Cn1cc(C(=O)Nc2cccc(-c3ccc4c(c3)CCO4)n2)ccc1=O	3.72
CN(C1CCCCC1)S(=O)(=O)N1CCN(Cc2ccco2)CC1	-81.7
CCCSCC(=O)NCc1cccc(CN(C)CC)c1	-0.823
O=C(CCn1cnc2ccccc21)N1CCN2CCCCC2C1 (stereo not given)	-4.34
COc1cccc(CNC(=O)C(C)N2CC(n3nc(C)cc3C)C2)c1 (stereo not given)	0.868
NCC(CO)Cc1ccc(C(F)(F)F)cc1 (stereo not given)	4.42
COc1ccc(CC(=O)NCCn2nc3ccccn3c2=O)cc1	-8.61
Cc1ccc(C(=O)NCCNS(C)(=O)=O)c(=O)[nH]1	-5.3
O=C(CCCC1CCCC1)NS(=O)(=O)CC1CC1	-5.62
CCOc1ccc(NC(=O)N2CCNC(=O)C2)c(C(F)(F)F)c1	7.09
CN(Cc1ccc(F)cc1C#N)CC(F)(F)F	4.28
Cc1n[nH]cc1CNC1(c2ccc(F)cc2)CCCC1	9.56
COc1cc(CN(C)C(=O)Nc2cc(C)on2)ccc1SC	-10.7
CNC(=O)c1cnc(/C=C/c2ccc(OC)c(O)c2)s1	-11.1
CCCn1nc2c(cc1=O)CN(Cc1cc(C)on1)CC2	-13.9
CNC(=O)NCC1CCC2(CCN(C(=O)c3ccccc3)CC2)CO1 (stereo not given)	-97.2

SMILES	cytotoxicity at 10 µM [%]
O=C([C@@H]1CCCO1)N1CCN(Cc2ccncc2)c2ncccc2C1	-95.7
Cc1nc(-c2nc(C(=O)N(C)C)c3ccccn23)cn1C(C)C	-121
Cn1ncc2c1C(COCC1CC1)CN(CC1CC1)C2 (stereo not given)	-78.5
O=C(c1cccs1)N1CC[C@@H]2[C@H]1CCC(=O)N2c1ccccc1	-97.5
CN(C)CCN1CC[C@@H]2[C@@H]1CCN2C(=O)c1cccc(Cl)c1	-84
CCc1ncc(C(=O)N2CCCOC(Cn3cccn3)C2)cn1 (stereo not given)	-0.95
CC(C)c1cc(C(=O)N2CCCC3(CCNC3)C2)no1 (stereo not given)	5.28
COCCN1CCC(C(=O)N(C)Cc2c[nH]c3ccc(C)cc23)C1 (stereo not given)	-13.2
Cn1ccnc1CN1CC[C@@H]2[C@@H](CCC(=O)N2CCc2c[nH]cn2)C1	-5.68
NC(=O)Cn1ccnc1C1CCCN(CCSc2ccccc2)C1 (stereo not given)	-2.65
Cn1c(Cn2ncc(N3CCCCC3)cc2=O)nc2ccccc21	6.01
COc1ccc(CN2CCC3(CC2)C(C(=O)O)CC(=O)N3C)cc1Cl (stereo not given)	-5.66
CCSCCNC(=O)c1cnc(-c2ccccc2)nc1O	-1.54
O[C@@]1(Cn2cnc(Cl)c2Cl)CCCN2CCCC[C@@H]21	-1.88
CCN(CC)C(=O)N1CCN(Cc2cnc(C)nc2)[C@H]2CS(=O)(=O)C[C@H]21	-8.84
Cc1nn(C)c2nc(N(C)CCN(C)C3CCCC3)sc12	3.55
O=C1CC(NCc2ncc[nH]2)CN1CCc1cccc(Cl)c1 (stereo not given)	-0.745
Cc1c[nH]c(CN2CCCCC2CCc2cccc(O)c2)c(C)c1=O (stereo not given)	-14.6
CCc1noc(CN(CC)C(=O)c2ccc3ncsc3c2)n1	12.2
CNc1cc(C)nc(N2CCN(Cc3ccccc3)CC(O)C2)n1 (stereo not given)	-4.21
CC(C)[C@]1(O)CN(C(=O)CNC(N)=O)C[C@H]1C	5.69
Cc1nc2c(c(NCc3cnc4c(c3)CCC4)n1)CNC2	-3.57

SMILES	cytotoxicity at 10 µM [%]
Cc1ccccc1CN(CCN(C)C)Cc1ccc(S(C)(=O)=O)cc1	6.3
CC(C)c1ccc(N2CCc3onc(-c4ccc(F)c(F)c4)c3C2)nn1	0.324
Fc1cccc(Cl)c1Cn1ncnc1CSCCN1CCCC1	-0.454
O=C(NCCN1CCOC1=O)c1ccc2sccc2c1	12.9
Cc1ccccc1N1CCCN(CC2(O)CCCNC2)CC1 (stereo not given)	-6.1
Cc1ccc(C)c(C(NC2CCCC2)c2cccnc2)c1 (stereo not given)	23.5
CN(C)C[C@@H]1CN(C(=O)c2cc(F)ccc2F)C[C@@H]1CO	7.45
Cc1cc(C)n(C2CN(c3ncnc4c3CCNCC4)C2)n1	7.99
Cc1[nH]c2ccc(CNC(=O)c3ccc(CN4CCCC4)o3)cc2c1C	-2.5
O=C(NCCc1ccncc1)C1CCN(Cc2ccco2)CC1	26.1
CCCc1cc(C(=O)N2CCCC2c2cccnc2)[nH]n1 (stereo not given)	-9.81
CCCS(=O)(=O)N1CCN(c2cc(-n3cnc(C)c3C)nc(C)n2)CC1	-8.51
Cc1cc(C2CCCN(C(=O)c3cnn(C)c3)C2)ccn1 (stereo not given)	-2.83
Cc1cc(C2CCCN(C(=O)c3cnccn3)C2)ccn1 (stereo not given)	0.204
CCCc1cc(C(=O)N2CCOC(c3nc(-c4cccs4)no3)C2)no1 (stereo not given)	8.37
Cc1nccn1C1CCCN(C(=O)c2ccc3nncn3c2)C1 (stereo not given)	-2.42
Cc1nc(CN(C)C2CCCN(Cc3noc(C4CC4)n3)C2)oc1C (stereo not given)	-2.34
Cc1nccc(C(=O)N2CCCC(c3cc(C(F)(F)F)[nH]n3)C2)n1 (stereo not given)	-4.59
O=C(c1nn(-c2ccccc2F)cc1O)N1CCC2(CC1)OCCO2	-3.24
Cc1noc(C)c1CN(C)C(=O)NC1CCC(O)CC1 (stereo not given)	-9.21
COCC(c1cccc(C(F)(F)F)c1)N(C)C(=O)c1ccoc1 (stereo not given)	-3.84
CC(C)c1noc(CCCC(=O)N2CCN(Cc3ccccn3)CC2)n1	-1.79

SMILES	cytotoxicity at 10 µM [%]
CCNc1cc2c(nn1)CCN(C(=O)c1cc(C)no1)C2	-14.5
CCn1ncc2c1CCCC2NCc1cccc2c1OCCCO2 (stereo not given)	-13.4
Cc1ccc(CNC(C)c2ccc(OCC(=O)NC3CC3)cc2)o1 (stereo not given)	2.07
CCOc1ccc(C(=O)N2CCCCC2Cn2nc(C)cc2C)cn1 (stereo not given)	6.6
Cc1nc(C)n(CC2CCCN(CCCOc3ccc(F)cc3)C2)n1 (stereo not given)	-3.08
O=C(c1ccc2c(c1)COC2)N1CCC(Nc2cccnn2)CC1	-13.1
O=C(NCCC1=CCCCC1)NCc1nnc2n1CCC2	-5.6
CC(C)(C)c1ncc(C(=O)NCCS(N)(=O)=O)s1	-9.58
COc1ccc(C2=CCN(C(=O)C3CC(=O)N(C4CC4)C3)CC2)cc1 (stereo not given)	-6.66
CN1CCN(C(=O)c2ccc(=O)n(C)c2)Cc2ccccc21	-10.2
O=C(Nc1nccs1)N(CCO)Cc1ccsc1	1.4
Cc1cnn(CC2CCCCN2C(=O)c2cc(Cl)c[nH]2)c1 (stereo not given)	-5.4
COc1ccc(Br)c(C(=O)NCCNc2ccc(C(F)(F)F)cn2)c1	12.7
c1cc(-c2nc(CN3CCn4c(nnc4C4CC4)C3)cs2)cs1	-2.22
Cc1oncc1C(=O)N[C@@H]1CN(C2CCC2)C[C@@H]2CCCO[C@@H]21	-109
Cc1nc(CN2CCO[C@H]3[C@@H](OCc4ccccn4)CC[C@@H]32)cs1	0.179
COC1CCC[C@@H]2CN(Cc3csc(C)n3)C[C@H]12 (stereo not given in full)	-110
Cn1ccnc1CN1C[C@@H]2[C@@H](C1)OCC(=O)N2CC1CCCC1	-4.48
Cc1noc(C)c1CNCC1Cn2nncc2CO1 (stereo not given)	-101
O=C(COC1CCCC1)N1C[C@@H]2COC[C@]2(COc2cccnc2)C1	-99.4
Cc1nc(CN2C[C@@H]3CN(C(=O)c4ccco4)C[C@@H]3C2=O)cs1	-77.7
Cc1ccccc1CC(=O)N1C[C@@H]2CC[C@H]1CN(Cc1cccnc1)C2	-2.36
